LMPTP inh: LMPTP phosphatase inhibitors, primary screen, biochemical, fluorescence intensity, uHTS; Low molecular weight phosphotyrosine protein phosphatase (Homo sapiens), P24666; recombinant LMPTP-A, OMFP fluorogenic substrate; inhibition, % at 20 µM; actives 0.22% (n = 360,000); AID 651560, 2012;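 active = compounds that cut the enzyme signal by at least half of the control window in the single-dose screen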;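 note: plate controls were DMSO wells with enzyme plus substrate for no effect and substrate without enzyme for full effect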
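Test system – LMPTP-A phosphatase enzyme · Quantity – 0.625 nM LMPTP-A final · Reagent – OMFP substrate, 400 µM final · Dosing – one test concentration per compound, 20 µM, with 3% DMSO overall · Timing – 50 min enzyme reaction at room temperature, protected from light · Detection – fluorescence intensity · Controls – substrate-only low control, DMSO enzyme-plus-substrate high control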
Scp-1 inhibitor: Scp-1 phosphatase inhibitors, primary screen, biochemical, colorimetric, uHTS; Carboxy-terminal domain RNA polymerase II polypeptide A small phosphatase 1 (Homo …; inhibition, % at 20 µM; Recombinant Scp1, phosphopeptide, malachite green phosphate absorbance; actives 0.88% (n = 340,000); AID 493091, 2011;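 active = inhibition above about 50% at 20 µM, limit read from the data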;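 note: plate controls were DMSO wells with enzyme for no effect and wells lacking enzyme for full effect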
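Test system – truncated SCP-1 phosphatase (76-261aa) · Reagent – Phosphorylated 17-residue peptide substrate · Incubation – 45 min room-temperature reaction, 5 min colour, 30 min stabiliser · Detection – colorimetric phosphate reagent with accelerator and stabiliser, absorbance at 630 nm · Measure – % inhibition at 20 µM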
DNMT1 inh: human DNMT1 methyltransferase inhibitors, primary screen, biochemical, molecular beacon, fluorescence, HinP1I cleavage, uHTS | DNA (cytosine-5)-methyltransferase 1 (Homo sapiens), P26358 | inhibition (reported as % activation of signal), % at 10 µM | actives 0.83% (n = 360,000); in the data active = inhibition above about 50%
SUMO1-SIM PPI: modulators of SUMO1 protein-protein interactions, primary screen, biochemical, uHTS; Small ubiquitin-related modifier 1 (Homo sapiens), P63165; SUMO1 binding to a labelled peptide, TR-FRET, 1 h; inhibition, % at 20 µM; actives 0.33% (n = 360,000); in the data active = inhibition above about 37%
Target sequence (P63165 whole entry, looked up): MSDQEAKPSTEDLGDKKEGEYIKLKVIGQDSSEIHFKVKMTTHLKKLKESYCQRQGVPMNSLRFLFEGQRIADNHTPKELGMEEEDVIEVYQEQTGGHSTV
STEP inh: STEP phosphatase inhibitors, primary screen, biochemical, fluorescence intensity, uHTS; Tyrosine-protein phosphatase non-receptor type 5 (Homo sapiens), P54829; recombinant STEP, OMFP fluorogenic substrate; inhibition, % at 20 µM; actives 0.25% (n = 360,000); AID 588621, 2011;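 active = inhibition at 20 µM, scaled per plate between control wells, above about 37%, limit read from the data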;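 note: 0% = DMSO with enzyme and substrate and 100% = substrate only without enzyme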
Target sequence (P54829 whole entry, looked up): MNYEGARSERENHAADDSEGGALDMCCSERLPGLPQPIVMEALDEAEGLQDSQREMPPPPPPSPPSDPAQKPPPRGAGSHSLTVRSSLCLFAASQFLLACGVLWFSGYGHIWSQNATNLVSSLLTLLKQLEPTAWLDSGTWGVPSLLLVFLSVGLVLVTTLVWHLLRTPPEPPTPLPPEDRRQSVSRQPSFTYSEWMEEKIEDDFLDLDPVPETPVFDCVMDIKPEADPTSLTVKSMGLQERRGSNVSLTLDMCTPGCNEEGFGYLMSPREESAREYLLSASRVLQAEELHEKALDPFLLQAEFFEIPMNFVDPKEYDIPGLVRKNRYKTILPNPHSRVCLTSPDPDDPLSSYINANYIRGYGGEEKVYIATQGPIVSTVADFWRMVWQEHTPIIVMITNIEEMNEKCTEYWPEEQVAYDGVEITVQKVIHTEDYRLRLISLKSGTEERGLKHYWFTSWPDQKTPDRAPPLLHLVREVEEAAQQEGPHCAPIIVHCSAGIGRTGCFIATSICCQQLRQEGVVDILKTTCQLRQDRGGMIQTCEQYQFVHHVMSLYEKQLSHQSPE
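Test system: STEP tyrosine phosphatase / Reagent: OMFP at 25 µM / Doses: 20 µM, 1% DMSO / Read-out: percent inhibition scaled to no-enzyme and uninhibited-enzyme controls, plate-pattern corrected / Detection: FITC-channel fluorescence of OMFP product / Medium: Bis-Tris buffer pH 6.0, 2.5 mM DTT, 0.005% Tween 20 / Schedule: 20 min at room temperature, dark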
Scp-1 conf: Scp-1 phosphatase inhibitors, retest, confirmation, biochemical, colorimetric, single concentration; shares compounds with Scp-1 inhibitor; AID 540281, 2011; recombinant SCP-1 catalytic domain, phosphate release, malachite green absorbance; actives 61% (n = 2,500); inhibition, % at 20 µM;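 note: plate controls were DMSO with enzyme for no effect and buffer wells lacking enzyme for full effect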
Scp-1 MG ctr: colorimetric readout interference by compounds, confirmation, artefact control for Scp-1 inhibitor project, biochemical, single concentration | 2,500 tested, under 10 active | AID 540313, 2011 | apparent inhibition (interference), % at 20 µM | Colorimetric interference counterscreen, malachite green absorbance 630 nm | shares compounds with Scp-1 inhibitor;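 note: compounds added after enzyme reaction finished so only phosphate colour detection is probed; plate controls were DMSO wells with completed Scp-1 reaction for no effect and substrate wells lacking enzyme for full effect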
Scp-1 Tm shift: Scp-1 binding by thermal shift, confirmation, orthogonal assay for Scp-1 inhibitor project, biophysical, differential scanning fluorimetry. shares compounds with Scp-1 inhibitor. Recombinant SCP1, Sypro Orange thermal shift Tm. thermal shift relative to vanadate control, % at 40 µM. actives 25% (n = 1,500). AID 540329, 2011;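 active = substances whose mean melting-temperature shift, as a percentage of the reference inhibitor's shift, reaches about 5.3%, limit read from the data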;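 note: 0% = Tm of DMSO wells and 100% = Tm with sodium orthovanadate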
* = called active by the depositor; · = no result given. Hits are enriched below; roughly 1.7% of the tested compounds scored in any of these assays.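 Rule for the calls, unless noted: active = inhibition of at least 30% at 20 µM; inactive = the rest.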

SMILES	LMPTP inh	Scp-1 inhibitor	DNMT1 inh	SUMO1-SIM PPI	STEP inh	Scp-1 conf	Scp-1 MG ctr	Scp-1 Tm shift
Cc1cccc(C)c1NC(=S)NCCCN1CCCC1=O	-1.5	-1.2	8.0	1.1	0.0	-9.6	-9.8	·
CC(=O)Nc1cc2c(c(Cl)c1Cl)-c1ccccc1C2=O	23.4	80.1*	16.6	37.1	5.8	-15.4	-12.9	·
Cc1ccc(S(=O)(=O)N2CCN(C(=O)COC(=O)CCOc3ccccc3C)CC2)c(C)c1	0.2	66.0*	-1.0	0.5	0.3	85.9*	-17.0	-19.6
C=CCN(c1ccccc1)S(=O)(=O)c1cccc(C(=O)Nc2ccc(N3CCOCC3)cc2)c1	1.4	-2.7	-4.4	4.3	5.3	·	·	·
COc1cc(Br)cc2cc(C(=O)N3CCN(C(=O)c4ccco4)CC3)c(=O)oc12	7.7	56.4*	10.5	-2.6	2.6	-7.1	-12.6	·
O=C(C1COc2ccccc2O1)N1CCCC1 (centres undefined)	-0.8	-2.2	0.7	5.4	-4.2	·	·	·
O=[N+]([O-])c1cc2c(c3cccnc13)COCO2	12.9	61.6*	22.7	-21.0	-0.1	52.2*	-10.4	-2.1
CCOC(=O)c1ccc2c(c1)n(CC)c(/C=C/N(C)c1ccccc1)[n+]2CC	-1.5	94.1*	4.7	-1.7	1.5	97.5*	-1.3	-17.9
N#CCC(=O)Nc1ccc(C(=O)OCC(=O)Nc2ccc3ccccc3c2)cc1	11.6	52.5*	-22.5	11.6	3.2	56.6*	-15.0	24.6*
c1ccc2c(-c3cccc4nccn34)cncc2c1	-0.3	·	-5.0	-12.8	-3.9	·	·	·
COc1ccc(CNc2ncnc(N)n2)cc1	-1.8	8.6	-1.0	2.2	-3.4	·	·	·
Cn1c(NNC(=O)c2cccc3ccccc23)cc(=O)n(C)c1=O	-1.7	-1.2	-4.9	-10.1	-0.4	-3.8	0.9	·
COc1ccc(CN(C(=O)/C=C/c2ccco2)C2CCS(=O)(=O)C2)cc1 (centres undefined)	4.2	87.4*	12.0	-1.3	2.7	45.5*	-13.4	2.2
COc1ccccc1OCc1nnc(SCC(=O)NCc2ccco2)n1Cc1ccco1	2.7	94.6*	42.9	11.5	8.2	87.7*	2.8	1.6
COc1ccc(NC(=O)N(C)C[C@H]2Oc3ccc(NC(=O)Nc4ccc(C(F)(F)F)cc4)cc3C(=O)N([C@H](C)CO)C[C@@H]2C)cc1	3.3	50.4*	-17.6	4.6	-0.2	12.8	-7.1	·
Cc1cc(C)c2c(n1)SCC(=O)N2CC(=O)Nc1cccc(Cl)c1	-0.2	-1.2	-3.3	4.3	-0.5	·	·	·
CC[N+](C)(CC)CCC(c1ccccc1)C1CCCCC1 (centres undefined)	-1.1	96.4*	3.2	-3.8	1.4	96.5*	-0.8	-8.5
CCOC(=O)[C@]12CCCC=C1N(CCc1ccc(OC)c(OC)c1)C(=O)[C@H](CC(=O)N1CCN(C(=O)C3CC3)CC1)C2	-1.7	·	·	-0.7	·	·	·	·
CCCn1c(N)c(N(CCOC)C(=O)c2cc(Cl)nc3ccccc23)c(=O)[nH]c1=O	-0.6	-9.0	0.8	-5.6	-2.7	·	·	·
CC(=O)c1ccc(N(CC(=O)NCc2ccc3c(c2)OCO3)C(=O)c2csnn2)cc1	0.5	-0.6	0.2	0.6	0.7	·	·	·
CN(C)C(=O)c1ccc(NC(=O)c2cc(-c3ccco3)nc3ccccc23)cc1	12.0	65.8*	50.2*	-12.0	13.0	58.0*	-4.6	5.0
CCOC(=O)CCn1nc(-c2ccc(Cl)cc2)cc1N	1.5	89.2*	9.3	2.8	0.7	-18.8	-15.6	·
CC(=O)c1ccccc1C(=O)N1CCCC(N2CCN(Cc3ccc4c(c3)OCO4)CC2)C1 (centres undefined)	1.7	65.0*	3.8	-3.0	-0.8	-10.0	-13.1	·
CCOc1ccc(C(=O)c2cc3ccc(O)cc3oc2=O)cc1	-0.2	-3.0	-3.9	-22.6	0.2	·	·	·
Cc1ccc(-n2nnnc2SCC(=O)NNC(=O)c2ccc([N+](=O)[O-])cc2)cc1	30.7	50.0*	0.6	-16.2	15.6	40.6*	-11.5	0.3
SMILES	LMPTP inh	Scp-1 inhibitor	DNMT1 inh	SUMO1-SIM PPI	STEP inh	Scp-1 conf	Scp-1 MG ctr	Scp-1 Tm shift
CC1=CC2=NC(=O)/C(=C\c3cccn3CCOc3cc(C)ccc3C)C(=N)N2O1	2.0	-9.0	-1.0	-8.4	1.9	·	·	·
Cc1ccc2nc3c(cc(C(=O)NCCc4ccccc4)c(=N)n3CCN3CCOCC3)c(=O)n2c1	10.2	-3.0	2.1	-7.9	8.4	·	·	·
O=C(COC(=O)CCCC1=NS(=O)(=O)c2ccccc2N1)Nc1ccc(Br)cc1	0.1	50.7*	-1.0	-7.8	-4.8	-20.9	-19.2	·
COc1ccc2nc(COC(=O)c3cccc([N+](=O)[O-])c3)c(C(C)=O)[n+]([O-])c2c1	1.2	-7.0	-5.6	-6.5	-0.5	·	·	·
COc1ccccc1-c1oc2ccccc2c1C#CC1(O)CCCCC1	1.3	89.1*	-5.4	0.4	-1.2	7.9	-20.2	·
Oc1ccc(/C=N/Nc2cc(N3CCOCC3)nc(N3CCOCC3)n2)cc1O	1.9	-7.1	-18.2	-2.2	-2.9	·	·	·
Cc1n[nH]c(C)c1CCc1nc2c3ccccc3nc(SCC(N)=O)n2n1	-1.4	0.3	-0.8	4.7	0.7	·	·	·
O=C(NC(=O)c1cc([N+](=O)[O-])ccc1Cl)C1=C(N2CCCC2)COC1=O	-0.7	11.0	4.8	-31.9	0.9	·	·	·
CCn1c2ccccc2c2nnc(SCC(=O)c3c(N)n(C)c(=O)n(C)c3=O)nc21	-0.7	62.7*	-16.7	5.6	12.3	-2.5	-9.6	·
CCOC1=C2[C@@H](CN(S(=O)(=O)c3ccc(C)cc3)[C@H]2c2cccc3ccccc23)[C@H]2C(=O)N(C)C(=O)[C@H]2C1	0.9	·	-4.7	0.9	1.9	·	·	·
O=C(Nc1ccccc1C(=O)N1CCCCCC1)c1ccccc1	-1.2	58.5*	1.6	-3.9	0.7	-24.0	-21.4	·
COc1cccc(NC(=O)c2ccnc(N3CCC(C(=O)NCc4cc(OC)ccc4OC)CC3)c2)c1	2.9	-4.7	-2.6	2.4	2.4	·	·	·

From PubChem BioAssay
